Laboratory results as given in the EternaBench riboswitch data.

Test system: MS2 coat protein
Assay: apparent Kd, MS2 coat protein; higher = weaker binding; RNA-MaP array
In short: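 In Tris-HCl pH 7.5 buffer with KCl, MgCl2, BSA, DTT, tRNA and Tween20, with or without input ligand, fluorescently labeled MS2 coat protein at 1.5 nM to 3 μM was incubated at room temperature with designed RNAs. The RNAs had been transcribed on an Illumina sequencing chip from sequenced DNA templates, and incubation ran 0.8–1.5 h at the lowest to 10–20 min at the highest concentrations. Apparent Kd is the median of binding-curve fits for individual clusters. Designs measured on fewer than 10 clusters were excluded.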

[1] = designed as: OFF switch for flavin mononucleotide, no ligand
[2] = ligand present: flavin mononucleotide, designed as: OFF switch for flavin mononucleotide
[3] = designed as: ON switch for flavin mononucleotide, no ligand
[4] = ligand present: flavin mononucleotide, designed as: ON switch for flavin mononucleotide
[5] = designed as: OFF switch for tryptophan, no ligand
[6] = ligand present: tryptophan, designed as: OFF switch for tryptophan
[7] = designed as: OFF switch for theophylline, no ligand
[8] = ligand present: theophylline, designed as: OFF switch for theophylline
[9] = designed as: ON switch for tryptophan, no ligand
[10] = ligand present: tryptophan, designed as: ON switch for tryptophan
[11] = designed as: ON switch for theophylline, no ligand
[12] = ligand present: theophylline, designed as: ON switch for theophylline

Row | Sequence | apparent Kd [1] [µM] | apparent Kd [2] [µM] | apparent Kd [3] [µM] | apparent Kd [4] [µM] | also measured
1 | AACAUGAGGAUCACCCAUGUAGGUACUUCUCGACGGCCUACAAGAAGGUGUUGUAAAGUCAAGAACAAGGAUAUUGUGAUGGCU | 0.555 | 0.371 | – | – | –
2 | AAAAGGAUGAUAGGAUAUCAUAACAUGAGGAUCACCCAUGUACAGACGCAACGCUAAACUAGACAUGAGAAGGAUCACAAAACA | – | – | 0.179 | 0.0822 | –
3 | GAACAGCGGCAGAAGGACUCGCGAUUGUGUACGAACAUGAGGAUCACCCAUGUGUGAGUAUUCCAGUAGGAUAUGCGUUCUAUA | 0.0172 | 0.0121 | – | – | –
4 | GUCGCAAUCCAGAAGGACGGGCUUGGCGAGUACGUAGGAUAUGGCAGUCACAUGAGGAUCACCCAUGUCAGGAAUUUAAUCAGG | – | – | 0.0538 | 0.0217 | –
5 | CAUAGAGCUAAGAAGGCGUACGGAGACAGCAUACGAGGAUAUUAACGUCCAUGAACAUGAGGAUCACCCAUGUCGAAAACCAAA | – | – | 0.00842 | 0.00815 | –
6 | GUGAUACUUGGAGGAUAUGCUUUCACCUGGUACUCUAUUACAGUGACAUGAGGAUCACCCAUGUAGCAGAAGGCCAGUCAUCGA | – | – | 0.0188 | 0.00973 | –
7 | UCAACACAUGAGGAUCACCCAUGUUAUACUAGGGUAGGAUAUGACGUAGUGAAGUGCUCUUCAGAAGGACCAUGGG | – | – | 0.0647 | 0.0301 | –
8 | GAUUGACAUGAGGAUCACCCAUGUAGCGUAUGGUGACUUCUGAAGGAUAUUAAUGCAGUGGCGGUUAAGAAGGUCAGCUAAUCG | 0.0457 | 0.035 | – | – | –
9 | GGUUGAUGGUCGGCCGCCACUGUUGGUGCCAUGAGUUAAGUAUAGCACAUGAGGAUCACCCAUGUCAGGACCGGGACUCUACCCG | – | – | – | – | apparent Kd [5]: 0.0146 µM; apparent Kd [6]: 0.0181 µM
10 | ACUCAACAUGAGGAUCACCCAUGUACUCCAAACAAAGGAUAUUGUGAGUUAAUAUGCAUGCAAGAAGGUUGGUUCA | – | – | 0.0428 | 0.0363 | –
11 | CACCAAUUUCGAGGAUAUACGGCCGGUUAACAUUCGUCUUACAUGAGGAUCACCCAUGUGUUCGCGUAGAAGGCGAUUCUUAAU | – | – | 0.0353 | 0.0312 | –
12 | ACGAGCCUAGGAUAUACAUGAGGAUCACCCAUGUGACUGAACACUCCGGUAUGUGCGGGUAGAAGGAGGUUCCA | 0.0163 | 0.0168 | – | – | –
13 | AAAACGCAACUCGAUACCAGUACACUGAGUCUUCGCCACGACAUGAGGAUCACCCAUGUGUACCCUUGGCAGCGACAGAGCCACA | – | – | – | – | apparent Kd [7]: 0.0539 µM; apparent Kd [8]: 0.261 µM
14 | GGAUGCUCGACUCAGGAUAUACACACCGCAACAUGAGGAUCACCCAUGUAAUACGAACAAUGCACGUAGAAGGGAGGUUAACUCGA | – | – | 0.0464 | 0.0191 | –
15 | AGCGAUGACUGAGGAUAUGCUGUUAGGACAUUGCAACAUGAGGAUCACCCAUGUGAAGGCCGUCAGCAGAAGGCAGUACGUGGA | – | – | 0.00608 | 0.00475 | –
16 | GAGAGGAGGGAGAAGGAGAUAGUCUUCGGCAAUCUAGGAUAUCCACGUAGGGAAUCUCACAUGAGGAUCACCCAUGUUCAGCCG | 0.0348 | 0.0317 | – | – | –
17 | CAUCAGAGUGUCAGGAUAUGUUCAAAUAACUCGGGACAGAAGGGACAUGAGGAUCACCCAUGUGCAUAAAUUUA | 0.0184 | 0.0469 | – | – | –
18 | UGGACUGUGACAUGAGGAUCACCCAUGUAAAUAAUUCCGCAUAGAAGGGUCCAACGUAAAUGAAGACAGGAUAUAUGGGAGCGU | – | – | 0.0454 | 0.024 | –
19 | CACAUGAGGAUCACCCAUGUCUACGAAAGAUGUAGGGAAAAGAGAAGGUGGAGGGAACUGCCAGCCAAGGAUAUCUGCACUCGA | 0.0318 | 0.0333 | – | – | –
20 | GAUUGAGUUCUAGGAUAUCCAGAGCGGCGUGGGACAUGAGGAUCACCCAUGUGCUCUAUGAUCAUGGAGAAGGAGAACCCCGUU | 0.0373 | 0.046 | – | – | –
21 | ACAUGAGGAUCACCCAUGUUCACGGUUCACGAAGUCUAAAGCUAGGAUAUCAUUGGGUGGGCGCAUGAGAAGGAGCUUCCCGUA | – | – | 0.0701 | 0.0443 | –
22 | GUCAUUGCGGAGGAUAUAAAGCAAACCAAGAUGUUAGAAGGCCGGACAUGAGGAUCACCCAUGUGAUUGCACGC | 0.0176 | 0.015 | – | – | –
23 | AACUGGAAGGAAGGAUAUUCAACCACGAUCAGUGCCAAGCACAUGAGGAUCACCCAUGUUGUCCUGAAGAAGGUCCUAUGUCAA | 0.0163 | 0.0115 | – | – | –
24 | CUUUACUGAGGAUAUACGCAGAUCUAGAUAUCGUAAUACGAACAUGAGGAUCACCCAUGUAGAAGGCAGGCCGA | 0.0124 | 0.0241 | – | – | –
25 | UAGAAACGUACGGCCGCCACUCGGAAUUGGCUCAGACCAUACGUACAUGAGGAUCACCCAUGUUAGAGGACCGGGUAUAAUCUAA | – | – | – | – | apparent Kd [9]: 0.0267 µM; apparent Kd [10]: 0.0203 µM
26 | AAAUAAUCUAGUCCACAAUGUGACUCAGAUACCAGUGCAAAGCUACACCCUUGGCAGCUGGUUACAUGAGGAUCACCCAUGUCGU | – | – | – | – | apparent Kd [7]: 0.0476 µM; apparent Kd [8]: 0.116 µM
27 | AGAGAAAAGUAACAUGAGGAUCACCCAUGUAUCCCACGAGUCAGAAGGAGCGGGUUGAUACGAGGCUAGGAUAUGAAGAGUCAU | – | – | 0.153 | 0.0987 | –

Row | Sequence | apparent Kd [1] [µM] | apparent Kd [2] [µM] | apparent Kd [3] [µM] | apparent Kd [4] [µM] | also measured
28 | CUACUCAUAGGAUAUGAAGCCCGAGACAUGAGGAUCACCCAUGUAUGAUCUACUGUGCGCUCAGAAGGAUGCAGUA | 0.0239 | 0.0135 | – | – | –
29 | GGGAGAGAGGUCAGGAUAUUGCGGCGAAAUGCAGUCAAGAAGGGACAUGAGGAUCACCCAUGUACAUCAAGAGC | 0.00638 | 0.0104 | – | – | –
30 | GAGUGGUAAGGAUAUAAUACGAAUACGGUGAAACCCGGCGUUUAGAAGGUACAUGAGGAUCACCCAUGUGAUUA | 0.0132 | 0.0138 | – | – | –
31 | AUUAUGUAAGGAUAUCGAGAAAUAAAGAAUCUAGUCAGCCACGAGAAGGAACAUGAGGAUCACCCAUGUGGAUA | 0.0138 | 0.0122 | – | – | –
32 | GGUCCACAUGAGGAUCACCCAUGUAAGGAUAUCCUGUUUUCUGGUUUAGAGUCGCGAAGGAGAAGGUACAUUAA | 0.0225 | 0.0411 | – | – | –
33 | UUGAUAGCAGGAUAUACAUGAGGAUCACCCAUGUACAGGCAAAAGGGAACUGACCCACGUAGAAGGGCUUCGCA | 0.0108 | 0.021 | – | – | –
34 | CAGAACAUGAGGAUCACCCAUGUAAACGACCGAGGACCGGUACGGCCGCCACUCGAUAUGUCUUGAGGGAGAUAUGGAUUCACAU | – | – | – | – | apparent Kd [9]: 0.0399 µM; apparent Kd [10]: 0.0383 µM
35 | AGAAUGUCAGGAUAUACUCGCUAUGUCGCCAAGUCACGCCGACAUGAGGAUCACCCAUGUAGAAGGGACAAGUA | 0.0129 | 0.0117 | – | – | –
36 | GAUCAACAUGAGGAUCACCCAUGUUAGGAUAUCACACCGGAAAGUGAAAUGCUUUUCUUGAGAAGGAACAAGGC | 0.00791 | 0.00728 | – | – | –
37 | CCUUAGAUACAUGAGGAUCACCCAUGUCACCAGCAACCUGACGAGGAUAUAUAGGCCAAAUAACUAUAGAAGGCGUUGACCCAA | – | – | 0.0205 | 0.0124 | –
38 | AUGGUGUCUUAAGGAUAUGCUCGACAUGAGGAUCACCCAUGUGCCUCGUUUUCCCAACCGAGGUCGCAGAAGGUAAGUGACGUG | – | – | 0.313 | 0.037 | –
39 | GGUGUUCCUCUAGGAUAUAGCGAUACAUGAGGAUCACCCAUGUUACUCCAGCGCGGCGGAUCGCUCUAGAAGGAGACAUAGCCA | 0.0751 | 0.0534 | – | – | –
40 | GGUUGACCUGAGGAACAUGAGGAUCACCCAUGUGUUAGCGGAAAGGAUAUUCGAUUGCACGUUAAGAAGAAGGUUCCAACGUUA | – | – | 0.0144 | 0.0158 | –
41 | CUCGAGUCAGGAUAUAUUAACAGAACUUCCUAAAUGGACGAAUAGAAGGGACAUGAGGAUCACCCAUGUUUGGC | 0.0118 | 0.011 | – | – | –
42 | ACUCUCGGCUAAGGAUAUCUCCGACUGACCAAUAGAGAAGGUAGUCGACGUGCGAUCAGACAUGAGGAUCACCCAUGUGAAAUC | – | – | 0.00707 | 0.00714 | –
43 | GGACAACAUGAGGAUCACCCAUGUGAGAAGUGCAAAGGAUAUCGCAGAAGUGAUAACGAACGAGAAGGUUGCCUCU | – | – | 0.0236 | 0.0101 | –
44 | AACGAUUAAUCGGCCGCCACUCACAUGAGGAUCACCCAUGUUGUUCUUCCAGGUGGUUCUGUUCCGAGGACCGGGAUUCCGUCCU | – | – | – | – | apparent Kd [5]: 0.0551 µM; apparent Kd [6]: 0.0575 µM
45 | CGGUUACUAGGAUAUACAUGAGGAUCACCCAUGUGACCUCCCGUCACGCGUGUACUGGGUAGAAGGAGUCAGGU | 0.0248 | 0.0348 | – | – | –
46 | ACUGGACAUGAGGAUCACCCAUGUGGCGAUACCAGUUUCAGCGGGAACCCUUGGCAGCGCGGUGCCGGCCAUAGAAGUUCUGGGA | – | – | – | – | apparent Kd [11]: 0.0514 µM; apparent Kd [12]: 0.0601 µM
47 | CCUUAAGCAUAAGGAUAUAAGUUUUGACUAAGUUUAGAAGGUAUGCUUGCAAGAUCCGGCAAUAACAUGAGGAUCACCCAUGUG | 0.0276 | 0.0213 | – | – | –
48 | UAUGUCGCCGAAGAUACCAGCCUGGCAAGCAACAUGAGGAUCACCCAUGUAAUUACUUAUGGCCCUUGGCAGCUUCAAAUAGAGC | – | – | – | – | apparent Kd [11]: 0.0114 µM; apparent Kd [12]: 0.0118 µM
49 | UCAGUUCAAGGAUAUACAUGAGGAUCACCCAUGUACCGCAAUGUAGAAAAGUGACGUAGUAGAAGGUGAAACGA | 0.0236 | 0.021 | – | – | –
50 | GAGCUCCACAAGAAGGGCCGUUGCCCAUGGAAGGACGGCACAUGAGGAUCACCCAUGUUGGCAGGGCAGGAUAUUGCAUUUAUU | 0.026 | 0.0828 | – | – | –
51 | UGUCAAUCGCCGGAUACCAGCCUAACUGAAGGAAAUCUAAACAUGAGGAUCACCCAUGUAGGCCCUUGGCAGCCGAGUAAGUACA | – | – | – | – | apparent Kd [7]: 0.0403 µM; apparent Kd [8]: 0.125 µM
52 | AGCGUUGCAGAGAAGGCGGUAUGAGUUACGCUCUCACACAUGAGGAUCACCCAUGUAAUGACGUCCGAGGAUAUCUCACAACUC | 0.00547 | 0.00581 | – | – | –
53 | UCACAACUAGGAUAUUUAGUGCUAUACAUGAGGAUCACCCAUGUCGUGUGCACUAGUACGAAAGAAGGAGUUAUCG | 0.00509 | 0.00521 | – | – | –
54 | GUGAAACAUGAGGAUCACCCAUGUUAGGAUAUAACGCGACGGCAGGGAUCUGCGCUACUUAGAAGGAACGGGAC | 0.0115 | 0.00973 | – | – | –
